Experimental data: ChEMBL document CHEMBL1275269, “Cyclization of some carbothioamide derivatives containing antipyrine and triazole moieties and investigation of their antimicrobial activities” (2010)
The source made the active and inactive calls. The calls are words filed in the database; no cut-off is given here.

Columns and labels:
[1] = test system: Escherichia coli; test: Antibacterial activity against Escherichia coli ATCC 25922 after 18 hrs by agar-well diffusion method; type: functional; on IZ: test concentration or dose not given here
Procedure, shortened: (§1)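 Microorganisms flood-inoculated onto the surface of Mueller-Hinton agar or Sabouraud dextrose agar, then dried. 5 mm diameter wells cut into the agar with a sterile cork-borer.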

[2] = test system: Klebsiella aerogenes; test: Antibacterial activity against Enterobacter aerogenes ATCC 13048 after 18 hrs by agar-well diffusion method; type: functional; procedure, shortened: as §1; on IZ: test concentration or dose not given here
[3] = test system: Yersinia pseudotuberculosis; test: Antibacterial activity against Yersinia pseudotuberculosis ATCC 911 after 18 hrs by agar-well diffusion method; type: functional
Procedure, shortened: (§2)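 Organisms flood-inoculated onto the agar surface and dried. Five-millimetre wells were cut with a sterile cork-borer, and test substance was delivered into each well.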

[4] = test system: Pseudomonas aeruginosa; test: Antibacterial activity against Pseudomonas aeruginosa ATCC 43288 after 18 hrs by agar-well diffusion method; type: functional; procedure, shortened: as §1; on IZ: test concentration or dose not given here
[5] = test system: Staphylococcus aureus; test: Antibacterial activity against Staphylococcus aureus ATCC 25923 after 18 hrs by agar-well diffusion method; type: functional; procedure, shortened: as §1; on IZ: test concentration or dose not given here
[6] = test system: Enterococcus faecalis; test: Antibacterial activity against Enterococcus faecalis ATCC 29212 after 18 hrs by agar-well diffusion method; type: functional; procedure, shortened: as §1; on IZ: test concentration or dose not given here
[7] = test system: Bacillus cereus; test: Antibacterial activity against Bacillus cereus 702 after 18 hrs by agar-well diffusion method; type: functional; procedure, shortened: as §1; on IZ: test concentration or dose not given here
[8] = test system: Mycolicibacterium smegmatis; test: Antibacterial activity against Mycobacterium smegmatis ATCC 607 after 18 hrs by agar-well diffusion method; type: functional; procedure, shortened: as §1; on IZ: test concentration or dose not given here
[9] = test system: Candida albicans; test: Antifungal activity against Candida albicans ATCC 60193 after 18 hrs by agar-well diffusion method; type: functional
Procedure, shortened: (§3)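 Yeast flood-inoculated onto Sabouraud dextrose agar and dried. Five-millimetre wells were cut with a sterile cork-borer, and test substance was delivered into each well.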

[10] = test system: Candida tropicalis; test: Antifungal activity against Candida tropicalis ATCC 13803 after 18 hrs by agar-well diffusion method; type: functional; procedure, shortened: as §3
[11] = test system: Saccharomyces cerevisiae; test: Antifungal activity against Saccharomyces cerevisiae RSKK 251 after 18 hrs by agar-well diffusion method; type: functional; procedure, shortened: as §2
[12] = test system: Aspergillus niger; test: Antifungal activity against Aspergillus niger RSKK 4017 after 18 hrs by agar-well diffusion method; type: functional, organism-based; procedure, shortened: as §1

| SMILES | inhibition zone (IZ) [1] [mm] | inhibition zone (IZ) [2] [mm] | inhibition zone (IZ) [3] [mm] | inhibition zone (IZ) [4] [mm] | inhibition zone (IZ) [5] [mm] | inhibition zone (IZ) [6] [mm] | inhibition zone (IZ) [7] [mm] | inhibition zone (IZ) [8] [mm] | Activity [9] | Activity [10] | Activity [11] | Activity [12] | Activity [2] | Activity [5] | Activity [6] | Activity [7] | other results |
| --- | --- | --- | --- | --- | --- | --- | --- | --- | --- | --- | --- | --- | --- | --- | --- | --- | --- |
| Cc1c(-n2c(Cc3ccc(Cl)cc3)nn(Cc3nnc(S)o3)c2=O)c(=O)n(-c2ccccc2)n1C | 35 | 30 | 30 | 30 | 30 | 28 | 30 | 38 | Active | Active | Active | Active | – | – | – | – | – |
| Cc1c(-n2c(Cc3ccc(Cl)cc3)nn(CC(=O)NN)c2=O)c(=O)n(-c2ccccc2)n1C | – | – | – | – | – | – | – | – | Active | Active | Active | Active | Active | Active | Active | Active | Activity [1]: Active; Activity [3]: Active; Activity [4]: Active; Activity [8]: Active |
| OC(Cn1cncn1)(Cn1cncn1)c1ccc(F)cc1F [FLUCONAZOLE] | – | – | – | – | – | – | – | – | – | – | – | – | – | – | – | – | inhibition zone (IZ) [9]: 25 mm; inhibition zone (IZ) [10]: 25 mm; inhibition zone (IZ) [11]: >25 mm |
| CN[C@@H]1[C@H](O[C@H]2[C@H](O[C@H]3[C@H](O)[C@@H](O)[C@H](N=C(N)N)[C@@H](O)[C@@H]3N=C(N)N)O[C@@H](C)[C@]2(O)C=O)O[C@@H](CO)[C@H](O)[C@H]1O [STREPTOMYCIN] | – | – | – | – | – | – | – | 35 | – | – | – | – | – | – | – | – | – |
| Cc1c(-n2c(Cc3ccc(Cl)cc3)nn(CC(=O)NNC(=S)Nc3ccc(F)cc3)c2=O)c(=O)n(-c2ccccc2)n1C | 15 | 8 | 10 | 10 | 10 | 8 | 10 | 15 | Active | Active | Active | Active | – | – | – | – | – |
| Cc1c(-n2c(Cc3ccc(Cl)cc3)nn(Cc3nnc(S)n3-c3ccc(F)cc3)c2=O)c(=O)n(-c2ccccc2)n1C | 35 | 30 | 30 | 28 | 30 | 28 | 30 | 30 | Active | Active | Active | Active | – | – | – | – | – |
| Cc1c(-n2c(Cc3ccc(Cl)cc3)nn(CC(=O)NNC(=S)Nc3ccccc3)c2=O)c(=O)n(-c2ccccc2)n1C | 10 | – | 8 | 8 | 8 | 8 | 10 | 10 | Active | Active | Active | Active | Active | – | – | – | – |
| Cc1c(-n2c(Cc3ccc(Cl)cc3)nn(Cc3nnc(S)n3-c3ccccc3)c2=O)c(=O)n(-c2ccccc2)n1C | 25 | 25 | 30 | 30 | 25 | 20 | 30 | 34 | Active | Active | Active | Active | – | – | – | – | – |
| Cc1c(-n2c(Cc3ccc(Cl)cc3)nn(Cc3nnc(Nc4ccccc4)s3)c2=O)c(=O)n(-c2ccccc2)n1C | 25 | 25 | 25 | 35 | – | – | – | 25 | Active | Active | Active | Active | – | Active | Active | Active | – |
| Cc1c(-n2c(Cc3ccc(Cl)cc3)nn(Cc3nnc(S)n3Cc3ccccc3)c2=O)c(=O)n(-c2ccccc2)n1C | 35 | 30 | 30 | 30 | 30 | 28 | 30 | 33 | Active | Active | Active | Active | – | – | – | – | – |
| CCOC(=O)Cn1nc(Cc2ccc(Cl)cc2)n(-c2c(C)n(C)n(-c3ccccc3)c2=O)c1=O | – | – | – | – | – | – | – | – | Active | Active | Active | Active | Active | Active | Active | Active | Activity [1]: Active; Activity [3]: Active; Activity [4]: Active; Activity [8]: Active |
| Cc1c(-n2c(Cc3ccc(Cl)cc3)n[nH]c2=O)c(=O)n(-c2ccccc2)n1C | – | – | – | – | – | – | – | – | Active | Active | Active | Active | Active | Active | Active | Active | Activity [1]: Active; Activity [3]: Active; Activity [4]: Active; Activity [8]: Active |
| Cc1c(-n2c(Cc3ccc(Cl)cc3)nn(CC(=O)N/N=c3/scc(-c4ccc([N+](=O)[O-])cc4)n3-c3ccccc3)c2=O)c(=O)n(-c2ccccc2)n1C | 15 | – | 30 | 20 | 30 | 18 | 20 | 25 | Active | Active | Active | Active | Active | – | – | – | – |
| Cc1c(-n2c(Cc3ccc(Cl)cc3)nn(CC(=O)NNC(=S)NCc3ccccc3)c2=O)c(=O)n(-c2ccccc2)n1C | 15 | 10 | 10 | 10 | 10 | 8 | 10 | 15 | Active | Active | Active | Active | – | – | – | – | – |
| CC1(C)S[C@@H]2[C@H](NC(=O)[C@H](N)c3ccccc3)C(=O)N2[C@H]1C(=O)O [AMPICILLIN] | 10 | 10 | 18 | 18 | 35 | 10 | 15 | – | – | – | – | – | – | – | – | – | – |
| Cc1c(-n2c(Cc3ccc(Cl)cc3)nn(Cc3nnc(Nc4ccc(F)cc4)s3)c2=O)c(=O)n(-c2ccccc2)n1C | 20 | 25 | 25 | 20 | – | – | – | 25 | Active | Active | Active | Active | – | Active | Active | Active | – |
| Cc1c(-n2c(Cc3ccc(Cl)cc3)nn(CC(=O)N/N=c3/scc(-c4ccc(Cl)cc4)n3-c3ccccc3)c2=O)c(=O)n(-c2ccccc2)n1C | 15 | – | 12 | – | – | – | – | 10 | Active | Active | Active | Active | Active | Active | Active | Active | Activity [4]: Active |
| Cc1c(-n2c(Cc3ccc(Cl)cc3)nn(Cc3nnc(NCc4ccccc4)s3)c2=O)c(=O)n(-c2ccccc2)n1C | 25 | 25 | 25 | 30 | – | – | – | 25 | Active | Active | Active | Active | – | Active | Active | Active | – |
